Calls of active or inactive are those of the source. The calls are words filed in the database; no cut-off is given here.
Assays:
A549 = assay: Antiproliferative activity against human A549 cells after 72 hrs by SRB assay; assay type: functional, cell-based; details: A549, 72 h
How it was run: (§1)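 Cells seeded at 4000−12 000 per well, density set by the line's doubling time. Compounds were added in DMSO, at most 0.1% v/v. After 72 h exposure, attached cells were fixed with 10% TCA, stained with 0.04% SRB, and the dye was solubilised in 10 mM Tris base. KB-VIN was maintained in 100 nM VIN.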

MDA-MB-231 = assay: Antiproliferative activity against human MDA-MB-231 cells after 72 hrs by SRB assay; assay type: functional, cell-based; details: MDA-MB-231, 72 h; how it was run: as §1
MCF7 = assay: Antiproliferative activity against human MCF7 cells after 72 hrs by SRB assay; assay type: functional, cell-based; details: MCF7, 72 h
How it was run: as §1, with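 “base. Absorbance read at 515 nm. IC50 is 50% reduction relative to untreated cells, averaged over at least three independent experiments in duplicate.” for “base.”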

KB = assay: Antiproliferative activity against human KB cells after 72 hrs by SRB assay; assay type: functional, cell-based; how it was run: as §1
[1] = Antiproliferative activity against human KBVIN cells after 72 hrs by SRB assay; assay type: functional, cell-based
How it was run: as §1, with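 “base. Absorbance read at 515 nm. IC50 is 50% reduction relative to untreated cells, averaged over at least three independent experiments in duplicate.” for “base.”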

KBVIN [2] = assay: Cell cycle arrest in human KBVIN cells assessed as accumulation at S phase at 20 uM after 24 to 48 hrs by propidium iodide staining-based flow cytometric method; assay type: functional
How it was run: (§2)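 KB-VIN cells were seeded 24 h before dosing, then exposed for 24 or 48 h, with 0.1% DMSO as the vehicle control. DNA content was stained with propidium iodide and cell-cycle distribution (sub-G1, S, G2/M) analysed by flow cytometry. Experiments were repeated at least three times.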

KBVIN [3] = assay: Cell cycle arrest in human KBVIN cells assessed as increase in cell levels at sub G1 phase at 20 uM after 48 hrs by propidium iodide staining-based flow cytometric method; assay type: functional; how it was run: as §2
Homo sapiens [4] = organism: Homo sapiens; assay: Induction of DNA double strand breaks in human KBVIN cells assessed as increase in gamma-H2AX positive nuclei at 20 uM after 24 hrs by DAPI staining-based confocal fluorescence microscopic method; assay type: cell-based
How it was run: (§3)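 KB-VIN cells on chamber slides were dosed 24 h after seeding and treated for 24 h, with 0.1% DMSO as control. Cells were fixed in ice-cold 4% paraformaldehyde/PBS and permeabilised with 0.5% Triton X-100. Staining used mouse anti-α-tubulin with FITC secondary, rabbit anti-γ-H2AX with Alexa Fluor 546 secondary, and DAPI for nuclei. Stacked confocal images were examined.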

Homo sapiens [5] = organism: Homo sapiens; assay: Induction of morphological changes of microtubule in human KBVIN cells at 20 uM after 24 hrs by DAPI staining-based confocal fluorescence microscopic method; assay type: cell-based; how it was run: as §3
KBVIN [6] = assay: Cell cycle arrest in human KBVIN cells at 0.3 uM after 24 hrs by propidium iodide staining-based flow cytometric method; assay type: functional
How it was run: (§4)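 KB-VIN (P-gp-overexpressing MDR KB subline, maintained with 100 nM vincristine) seeded 24 h before treatment. Compound exposure 24 or 48 h, vehicle 0.1% DMSO; 5-FU and CA-4 (10 nM, 24 h) served as S and G2/M arrest controls. DNA content read by propidium iodide staining and flow cytometry. Experiments repeated at least three times.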

KBVIN [7] = assay: Cell cycle arrest in human KBVIN cells assessed as accumulation at sub-G1 phase at 0.3 uM after 48 hrs by propidium iodide staining-based flow cytometric method; assay type: functional; how it was run: as §4
KBVIN [8] = assay: Cell cycle arrest in human KBVIN cells assessed as accumulation at S phase at 3 to 10 uM after 24 to 48 hrs by propidium iodide staining-based flow cytometric method; assay type: functional; how it was run: as §4
Homo sapiens [9] = organism: Homo sapiens; assay: Induction of DNA double strand breaks in human KBVIN cells assessed as increase in gamma-H2AX positive nuclei after 24 hrs by DAPI staining-based confocal fluorescence microscopic method; assay type: cell-based
How it was run: (§5)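 KB-VIN cells on chamber slides 24 h, then compound (0.3 and 3.0 µM) or 0.1% DMSO for 24 h. Fixed in ice-cold 4% paraformaldehyde/PBS, permeabilised with 0.5% Triton X-100. Stained with mouse anti-α-tubulin (FITC secondary), rabbit anti-γ-H2AX (Alexa Fluor 546 secondary) and DAPI. Imaged by confocal microscopy as stacked images.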

KBVIN [10] = assay: Induction of apoptosis in human KBVIN cells assessed as nuclear fragmentation at 0.3 to 3 uM after 24 hrs by DAPI staining-based confocal fluorescence microscopic method; assay type: functional, cell-based; how it was run: as §5
Homo sapiens [11] = organism: Homo sapiens; assay: Induction of morphological changes of microtubule in human KBVIN cells at 3 uM after 24 hrs by DAPI staining-based confocal fluorescence microscopic method; assay type: cell-based; how it was run: as §5

| Structure (SMILES) | IC50 (A549) [µM] | IC50 (MDA-MB-231) [µM] | IC50 (MCF7) [µM] | IC50 (KB) [µM] | IC50 [1] [µM] | Activity (KBVIN [2]) | Activity (KBVIN [3]) | Activity (Homo sapiens [4]) | Activity (Homo sapiens [5]) | Activity (KBVIN [6]) | Activity (KBVIN [7]) | Activity (KBVIN [8]) | Activity (Homo sapiens [9]) | Activity (KBVIN [10]) | Activity (Homo sapiens [11]) |
| --- | --- | --- | --- | --- | --- | --- | --- | --- | --- | --- | --- | --- | --- | --- | --- |
| COc1cc2c(cc1O)C[C@H]1c3cc4c(cc3C[C@@H]2N1C)OCO4 | 3.98 | 5.71 | 7.42 | 5.49 | 5.91 | – | – | – | – | – | – | – | – | – | – |
| CN1[C@H]2Cc3cc4c(cc3[C@@H]1Cc1cc3c(cc12)OCO3)OCO4 [ESCHOLTZINE] | 8.71 | 26.1 | 26.6 | 17 | 19.8 | inactive | Active | inactive | inactive | – | – | – | – | – | – |
| C[N+]1([O-])[C@H]2Cc3cc4c(cc3[C@@H]1Cc1cc3c(cc12)OCO3)OCO4 (some centres not stated) | 29.3 | 41 | > 40 | 35.5 | > 40 | – | – | – | – | – | – | – | – | – | – |
| COc1cc2c(cc1O)[C@@H]1Cc3cc(OC)c(OC)cc3[C@H](C2)N1C | > 40 | > 40 | > 40 | > 40 | > 40 | – | – | – | – | – | – | – | – | – | – |
| CC(=O)O[C@H]1C(=O)[C@@]2(C)[C@H]([C@H](OC(=O)c3ccccc3)[C@]3(O)C[C@H](OC(=O)[C@H](O)[C@@H](NC(=O)c4ccccc4)c4ccccc4)C(C)=C1C3(C)C)[C@]1(OC(C)=O)CO[C@@H]1C[C@@H]2O [PACLITAXEL] | – | – | 0.0104 | – | 1.93 | – | – | – | – | – | – | – | – | – | – |
| COc1ccc2c(c1O)[C@@H]1Cc3cc4c(cc3[C@H](C2)N1C)OCO4 | 0.064 | 0.264 | 0.413 | 0.228 | 0.241 | – | – | – | – | inactive | Active | Active | Dose-dependent effect | Active | Active |

Reference: ChEMBL document CHEMBL4004815, “(-)-Neocaryachine, an Antiproliferative Pavine Alkaloid from Cryptocarya laevigata, Induces DNA Double-Strand Breaks” (J Nat Prod, 2017)
